Assay outcomes (PubChem)
Compounds with a hit are over-represented: about 6.3% of the library has one in this group of screens.
E coli WT exp = E. coli BW25113 growth inhibition, expanded screen; OD600 absorbance; growth inhibition, % at 100 µM; 98,000 compounds, 0.15% hits; AID 710;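 active = growth inhibition above about 50% at one test dose, limit read from the data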;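 also: growth measured after 20 h incubation at 37 °C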
PostGolgi ctrl = inhibits growth of the yeast control strain; efflux-deficient yeast background strain, growth absorbance A615, 16 h; inhibition, % at 10 µM; 98,000 compounds, 5% hits; AID 738
PostGolgi yeast = growth inhibition of a yeast mutant, post-Golgi transport screen; post-Golgi transport phenotypic cell assay; 98,000 compounds, 0.9% hits; AID 739; inhibition, % at 10 µM;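 also: yeast cells grown in 1536-well plates; yeast grown about 18 h at 30C before absorbance read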
Ecoli tolC = growth inhibitors of E. coli BW25113 tolC mutant; OD615; growth inhibition, % at 10 µM (by protocol); 65,000 compounds, 2.2% hits; AID 573;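 active = growth inhibition at or above a cutoff equal to the mean over every tested compound plus 3 SD, cut at about 60% in these data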;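 also: growth measured after 20 h incubation at 37 °C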
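Doses: one dose of 10 µM final / Material: E. coli BW25113 ΔtolC::kan, tolC deletion mutant strain / Buffer or medium: LB with kanamycin 50 µg/mL / Evaluation: percent growth inhibition / Detection: optical density read at 615 nm / Incubation: 37 °C, 20 h exposure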
The depositor's hits bear a star; . = no result given. Rule as the data show it, unless noted: active = inhibition above about 30%; inactive = the rest.

SMILES	E coli WT exp	PostGolgi ctrl	PostGolgi yeast	Ecoli tolC
Nc1cccc2nc3ccccc3cc12	57*	14	9	.
CCCCNC(=O)c1onc(CCl)c1C(=O)OC	4	-13	-5	.
Cc1ccccc1OCc1nnc(SCC(=O)Nc2ccc(N3CCOCC3)c(Cl)c2)n1C	-17	21	3	.
COc1cccc(CNCC(=O)N2C(C)CCCC2C)c1 (stereo unspecified)	-5	14	6	-15
COc1ccc(C(=O)C(CN2CCOCC2)c2ccccc2)cc1 (stereo unspecified)	16	26	3	.
C/C(=N\N=C(/N)SC1CC(=O)N(c2ccc(Br)cc2)C1=O)c1cccs1 (stereo unspecified)	-1	41*	-5	.
O=C1CC(O)(C(F)(F)F)Oc2c1ccc1ccccc21 (stereo unspecified)	35	37*	5	97*
Cc1ccc(/C=C/C(=O)c2c(C)nc3ccccn23)cc1	-7	33*	-2	.
Cc1ccc2c(CSc3nc4ccccc4c(=O)n3CCCO)cc(=O)oc2c1C	-3	32*	-3	.
Cn1cccc1C(=O)C(=O)Nc1cccc(Cl)c1Cl	-4	12	-6	.
CCOC(=O)n1c(SCC(N)=O)nc2ccccc21	6	6	-7	.
COc1ccccc1N(CC(=O)Nc1cccnc1)S(C)(=O)=O	0	4	3	-12
O=C1CC(c2ccccc2)NC(=O)N1 (stereo unspecified)	3	2	-3	0
CN(c1ccc(Cl)cc1)c1cc(=O)n(C)c2ccccc12	11	64*	1	31
O=C1CCCN1CCCNc1ncnc2c1cnn2-c1ccc(Cl)cc1	1	38*	-3	9
Cc1cccc(NC(=S)NCc2cccs2)c1C	6	-3	-8	.
COCCn1c(C)cc(C(=O)CSc2ccc3ccccc3n2)c1C	-19	31*	0	.
COc1ccc(/C=C(/C#N)c2cccnc2)cc1OC	.	.	.	6
COc1ccc(Cn2nc(C)n(N(C)c3ncc(C(F)(F)F)cc3Cl)c2=O)cc1	7	6	-3	.
COc1cccc(CNS(=O)(=O)/C=C/c2ccc3c(c2)OCO3)c1	7	4	7	.
O=c1oc2cc(Cl)ccc2n1CSc1nc2ccccc2s1	-20	32*	8	.
O=C(CCc1ccccc1)NNC(=S)NC(=O)c1ccccc1	63*	32*	21	.
O=C1OC(c2ccccc2)=C/C1=C/N1CCCCC1	-2	31*	-1	7
CCOC(=O)C1CCN(C(=O)c2c(-c3c(Cl)cccc3Cl)noc2C)CC1	-7	8	33*	-13
Cc1ccc(CNC(=O)CSc2c3c(nc4ccc(Cl)cc24)CCCC3)o1	-9	24	9	.
SMILES	E coli WT exp	PostGolgi ctrl	PostGolgi yeast	Ecoli tolC
CC(NC(=O)Cc1cccs1)C(c1cccs1)N1CCOCC1 (stereo unspecified)	.	.	.	-3
c1ccc(-c2nnc(SCc3nc4ccccc4[nH]3)n2Cc2ccco2)cc1	10	4	-5	.
Cc1cc(Cl)c(S(=O)(=O)NC2CCCC2)cc1OCC(=O)NC1CCCCC1	2	11	4	.
O=C1CC(N2CCN(c3nc4ccccc4s3)CC2)C(=O)N1c1cccc(F)c1 (stereo unspecified)	6	17	0	.
Cc1ccc(-c2noc(CN3CCCCC3)n2)cc1	11	0	-3	.
Cc1c(Cl)cccc1NC(=O)c1cc(-c2ccccc2O)n[nH]1	2	19	-13	.
O=[N+]([O-])c1ccc(/C=N/Nc2nc(N3CCCCC3)nc(N3CCCCC3)n2)o1	-1	49*	12	.
CCn1c(-c2cc3c(C(F)(F)F)nn(C)c3s2)n[nH]c1=S	-5	41*	4	.
N=c1n(CCN2CCOCC2)c2ccccc2n1CC(=O)c1ccc(Cl)c(Cl)c1	-3	0	-2	80*
Cc1ccccc1N(CC(=O)N/N=C/c1ccc(Cl)cc1)C(=O)c1ccccc1	-10	32*	8	.
O=C(c1ccccc1)c1sc(N2CCCCCC2)nc1-c1ccccc1	-22	33*	-5	.
CC(=O)Nc1ccc(S(=O)(=O)N2CCC(NC(=O)c3ccco3)CC2)cc1	2	14	-5	-4
COc1ccccc1S(=O)Cc1ccc(C(=O)NCCc2ccc(Cl)cc2)o1 (stereo unspecified)	2	10	-9	33
COc1ccc(C2CCCN2C(=O)Nc2ccccc2)cc1OC (stereo unspecified)	4	19	0	.
Cc1sc(NC(=O)CN2CCOCC2)c(C(=O)c2ccccc2)c1C	4	7	35*	.
Cc1cccc(N2CC(c3nc4ccccc4n3C)CC2=O)c1C (stereo unspecified)	.	.	.	100*
CCN(CC)S(=O)(=O)c1ccc(N2CCN(S(=O)(=O)c3ccc4c(c3)OCCO4)CC2)nc1	-18	12	-2	.
Cc1ccc(-c2noc(CN3CCOCC3)n2)cc1	6	2	12	.
COc1cnn(-c2ccccc2)c(=O)c1SCc1ccc(Cl)cc1Cl	-14	36*	-5	.
Cn1nc(-c2ccccc2)c(C(=O)Nc2ccc(C(F)(F)F)cc2)c1Cl	-8	7	-6	.
CNc1cc(CSC)nc(SCc2ccc(Cl)c(Cl)c2)n1	-3	35*	27	.
O=C(Nc1ncc(Br)s1)C(Cc1ccccc1)n1cccc1 (stereo unspecified)	12	89*	87*	96*
Cn1c(CC(=O)Nc2ccc(Cl)c(Cl)c2)nnc1SCC(=O)N1CCN(c2ccccc2)CC1	-5	36*	3	.
C/C(=N\O)c1c(C)c2ccccc2n1C	5	27	-8	12
COc1cccc(CNCc2ccc(SC)cc2)c1OC	5	-5	2	.
SMILES	E coli WT exp	PostGolgi ctrl	PostGolgi yeast	Ecoli tolC
Cc1ccc(NC(=O)c2ccc(CN3CCc4ccccc4C3)cc2)cc1	-7	13	-4	.
CCOC(=O)C1=C(C)N=c2s/c(=C\c3cccn3C)c(=O)n2C1c1cccc(OC)c1OC (stereo unspecified)	-5	33*	-1	8
CCCCCCOC(=O)Sc1nc2ccccc2o1	2	9	34*	9
COc1ccc(CCC(C)Nc2ccc(F)cc2)cc1 (stereo unspecified)	-3	4	-8	.
c1ccc(-n2nnnc2Oc2cccc3cccnc23)cc1	1	29	-3	91*
Cc1[nH]n2c(=O)c3c(nc2c1-c1ccc(Cl)cc1)CCC3	-5	2	-1	100*
COC(=O)c1cc(CSc2nc3ccc(C)cc3[nH]2)oc1C	.	.	.	73*
Cc1ccccc1NS(=O)(=O)c1ccc(NC(=O)CSCc2ccc(Br)cc2)cc1	-15	91*	96*	.
